Activity calls are given as the source filed them. The calls are words filed in the database; no cut-off is given here.
Tests used:
Rattus norvegicus = test: Induction of axonal outgrowth of RGC in Sprague-Dawley rat optic nerve injury model assessed as regeneration of 500 to 1500 um crushed optic nerves at 0.22 ug/eye administered intravitreously once in 4 days for 3 weeks by measuring optic nerve injury by GAP-43 expression based microscopy (reference value: 0.22 +/- 0.081); assay type: functional
[1] = Metabolic stability in mouse liver S9 fraction assessed as compound remaining after 30 mins; assay type: ADME, subcellular; settings: read-out: Stability
Cerebral cortex neuron = test: Induction of neurite outgrowth in Sprague-Dawley rat primary cortical neurons at 1 to 10 uM after 48 hrs by DAPI staining based confocal fluorescence image analyzer; assay type: functional, cell-based
Procedure, shortened: (§1)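 E18 Sprague-Dawley rat hippocampus and cortex dissociated separately, seeded at 2,000 cells/well in Neurobasal/B27 with 2 mM glutamate; after 24 h treated 48 h. Fixed, stained anti-βIII tubulin with DAPI nuclei; four fields per well imaged at 10x, neurite total length per neuron; mean ± SD, n=3.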

P19 [2] = test: Induction of neurite outgrowth in mouse P19 cells transfected with neuroD2 at 10 uM after 48 hrs by DAPI staining based confocal fluorescence image analyzer relative to control; assay type: functional
Procedure, shortened: (§2)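 P19 cells transfected with NeuroD2 cDNA, replated 12 h later at 8,000 cells/well in MEM, 5% FBS, 1 mM pyruvate, 2 mM glutamate; after 24 h compound exposure 48 h. βIII tubulin immunofluorescence with DAPI, four fields/well imaged at 10x, neurite outgrowth relative to DMSO-treated cells.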

Hippocampal neurone = test: Induction of neurite outgrowth in Sprague-Dawley rat primary hippocampal neurons after 48 hrs by DAPI staining based confocal fluorescence image analyzer; assay type: functional; procedure, shortened: as §1
P19 [3] = test: Induction of neurite outgrowth in mouse P19 cells transfected with neuroD2 <1 uM after 48 hrs by DAPI staining based confocal fluorescence image analyzer relative to control; assay type: functional, cell-based; procedure, shortened: as §2
P19 [4] = test: Induction of neurite outgrowth in mouse P19 cells transfected with neuroD2 at 10 to 20 uM after 48 hrs by DAPI staining based confocal fluorescence image analyzer relative to control; assay type: functional; procedure, shortened: as §2

remaining at 0.5 h [1] [%] | Compound | Activity (Rattus norvegicus) | Activity (Cerebral cortex neuron) | fold change (FC) (P19 [2]) | Activity (Hippocampal neurone) | Activity (P19 [3]) | fold change (FC) (P19 [4])
61.2 | COc1ccncc1NC(=O)CN(c1ccccc1OC)S(=O)(=O)c1ccc(C)cc1 | 0.7 | Active | 4.2 | Active | – | –
– | COc1ccc(NC(=O)CN(c2ccccc2OC)S(=O)(=O)c2ccc(C)cc2)c(OC)c1 | – | Active | 2.7 | Active | – | –
– | COc1ccc(OC)c(NC(=O)CN(c2ccccc2OC)S(=O)(=O)c2ccc(Br)cc2)c1 | – | Active | 5 | Active | – | –
– | COc1ccc(OC)c(NC(=O)CN(c2ccccc2OC)S(=O)(=O)c2ccc(F)cc2)c1 | – | Active | 2.5 | Active | – | –
– | CCOc1ccccc1NC(=O)CN(c1ccccc1F)S(=O)(=O)c1ccc(C)cc1 | – | Active | 2.9 | Active | – | –
– | COc1ccncc1NC(=O)CN(c1ccccc1OC)S(=O)(=O)c1ccc(Br)cc1 | – | Active | 3.7 | Active | – | –
– | COc1ccccc1N(CC(=O)Nc1ncccc1OC)S(=O)(=O)c1ccc(C)cc1 | – | Active | 1.6 | Active | – | –
– | COc1ccccc1N(CC(=O)Nc1cccnc1OC)S(=O)(=O)c1ccc(C)cc1 | – | Active | 2.8 | Active | – | –
0.4 | COc1ccc(S(=O)(=O)N(CC(=O)Nc2cc(OC)ccc2OC)c2ccccc2OC)cc1 | – | Active | 2.3 | Active | – | –
– | COc1ccccc1N(CC(=O)Nc1ccc2ncccc2c1)S(=O)(=O)c1ccc(C)cc1 | – | Active | 1 | Active | – | –
– | COc1ccccc1N(CC(=O)Nc1ccccc1Br)S(=O)(=O)c1ccc(C)cc1 | – | Active | 2.1 | Active | – | –
– | COc1ccccc1N(CC(=O)Nc1ncc[nH]1)S(=O)(=O)c1ccc(C)cc1 | – | – | – | Active | – | –
0.3 | COC(=O)c1ccccc1NC(=O)CN(c1ccccc1OC)S(=O)(=O)c1ccc(C)cc1 | – | Active | 3 | Active | – | –
– | CCOc1ncccc1NC(=O)CN(c1ccccc1OC)S(=O)(=O)c1ccc(C)cc1 | – | Active | 2.1 | Active | – | –
– | COc1ccncc1NC(=O)CN(c1ccccc1OC)S(=O)(=O)c1ccc(SC)cc1 | – | Active | 3.9 | Active | – | –
– | COc1cccc(NC(=O)CN(c2ccccc2OC)S(=O)(=O)c2ccc(C)cc2)c1 | – | Active | 1.8 | Active | – | –
23.1 | COc1ccc(CCN(C)CCCC(C#N)(c2ccc(OC)c(OC)c2)C(C)C)cc1OC (stereo not drawn) [VERAPAMIL] | – | – | – | – | – | –
– | COc1ccc(OC)c(NC(=O)CN(Cc2ccc(C)cc2)c2ccccc2OC)c1 | – | – | – | Active | – | –

remaining at 0.5 h [1] [%] | Compound | Activity (Rattus norvegicus) | Activity (Cerebral cortex neuron) | fold change (FC) (P19 [2]) | Activity (Hippocampal neurone) | Activity (P19 [3]) | fold change (FC) (P19 [4])
– | COc1ccccc1N(CC(=O)Nc1nccs1)S(=O)(=O)c1ccc(C)cc1 | – | – | – | Active | – | –
– | CCc1ccccc1NC(=O)CN(c1ccccc1OC)S(=O)(=O)c1ccc(C)cc1 | – | – | 0.8 | Active | – | –
– | CCOc1ccccc1NC(=O)CN(c1ccccc1)S(=O)(=O)c1ccc(C)cc1 | – | Active | 2.5 | Active | – | –
97.7 | CC(=O)Nc1ccc(O)cc1 [ACETAMINOPHEN] | – | – | – | – | – | –
– | COc1ccccc1N(CC(=O)Nc1ccccc1)S(=O)(=O)c1ccc(C)cc1 | – | Active | 2 | Active | – | –
– | COc1ccc(OC)c(NC(=O)CN(c2ccccc2OC)S(=O)(=O)c2ccc(SC)cc2)c1 | – | Active | 3.2 | Active | – | –
– | COc1ccccc1N(CC(=O)Nc1cnc2ccccc2c1)S(=O)(=O)c1ccc(C)cc1 | – | Active | 3.6 | Active | – | –
– | CCOc1ccccc1CNC(=O)CN(c1ccccc1OC)S(=O)(=O)c1ccc(C)cc1 | – | – | – | Active | – | –
– | COc1ccccc1N(CC(=O)Nc1ccccc1F)S(=O)(=O)c1ccc(C)cc1 | – | Active | 2.1 | Active | – | –
0.7 | CCOc1ccccc1NC(=O)CN(c1ccccc1OC)S(=O)(=O)c1ccc(C)cc1 | – | Active | – | Active | inactive | 3.2
– | COc1ccc(OC)c(NC(=O)CN(C(=O)c2ccc(Cl)cc2)c2ccccc2OC)c1 | – | – | 1 | Active | – | –
– | CCOc1ccccc1NC(=O)CN(c1ccccc1C)S(=O)(=O)c1ccc(C)cc1 | – | Active | 2.6 | Active | – | –
– | CCOc1ccccc1NC(=O)CN(c1cccc(OC)c1)S(=O)(=O)c1ccc(C)cc1 | – | Active | 3.1 | Active | – | –
– | CCOc1ccccc1NC(=O)CN(c1ccccc1Cl)S(=O)(=O)c1ccc(C)cc1 | – | Active | 2.6 | Active | – | –
0.4 | COc1ccc(NC(=O)CN(c2ccccc2OC)S(=O)(=O)c2ccc(Cl)cc2)c(OC)c1 | – | Active | 4.2 | Active | – | –
– | COc1ccccc1N(CC(=O)Nc1cccnc1OC(C)C)S(=O)(=O)c1ccc(C)cc1 | – | Active | 2.3 | Active | – | –
– | COc1ccccc1N(CC(=O)Nc1cccc2ncccc12)S(=O)(=O)c1ccc(C)cc1 | – | Active | 1.3 | Active | – | –

Reference: ChEMBL document CHEMBL3822403, “Discovery, Optimization, and Biological Evaluation of Sulfonamidoacetamides as an Inducer of Axon Regeneration” (J Med Chem, 2016)
